From paper PMC4030725 (Molecular pharmaceutics, 2013)
Where two headings read alike, the source gives them in different places. One block for each compound: values may come before it.

Experiments:
UGT1A9 = settings: cited from earlier work
HeLa-UGT1A9 cells [1] = assay: Fraction metabolized; type: in vitro ADME, human; settings: six DHFs compared at five loading concentrations (Fig. 8A)
[2] = biological target: T1, Human BCRP (Arg482) membrane vesicles (Homo sapiens, UniProt Q9UNQ0); assay: Vesicular transport of HF glucuronides in BCRP-overexpressing membrane vesicles; type: in vitro ADME; settings: for difference in Km between membrane vesicles and HeLa-UGT1A9 cells: BCRP vesicles vs HeLa-UGT1A9 cells; for Km: efflux kinetic parameter Km, BCRP membrane vesicles (Table 2, unit inferred)
T1 sequence (Q9UNQ0 1-655): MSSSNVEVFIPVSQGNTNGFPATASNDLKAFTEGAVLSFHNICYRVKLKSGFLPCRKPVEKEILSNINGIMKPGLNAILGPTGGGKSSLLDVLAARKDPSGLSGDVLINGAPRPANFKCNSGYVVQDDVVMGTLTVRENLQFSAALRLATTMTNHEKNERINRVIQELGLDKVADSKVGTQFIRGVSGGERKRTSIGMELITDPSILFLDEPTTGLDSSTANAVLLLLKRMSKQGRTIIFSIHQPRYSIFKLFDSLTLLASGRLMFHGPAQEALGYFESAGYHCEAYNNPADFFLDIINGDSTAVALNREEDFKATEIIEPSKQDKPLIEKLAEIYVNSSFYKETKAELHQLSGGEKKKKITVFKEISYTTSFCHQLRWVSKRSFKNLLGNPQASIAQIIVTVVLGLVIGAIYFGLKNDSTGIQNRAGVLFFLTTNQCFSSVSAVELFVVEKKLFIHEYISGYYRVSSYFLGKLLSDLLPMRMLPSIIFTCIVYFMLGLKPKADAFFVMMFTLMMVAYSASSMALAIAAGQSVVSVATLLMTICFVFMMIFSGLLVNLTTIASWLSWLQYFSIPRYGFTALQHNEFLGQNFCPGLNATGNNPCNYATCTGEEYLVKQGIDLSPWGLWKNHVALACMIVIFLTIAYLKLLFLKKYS
Procedure, shortened: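 Inside-out human BCRP (Arg482) membrane vesicles were incubated with glucuronide substrate and 5 mM ATP, or AMP as control, in 10 mM MgCl₂/10 mM Tris-HCl (pH 7.4). The reaction was stopped with cold buffer, followed by rapid filtration through glass-fibre filters and ice-cold washes. Filters were extracted in 50% methanol with sonication, centrifuged and analysed by UPLC. ATP-dependent transport was taken as ATP minus AMP values.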

BCRP = biological target: T2, BCRP (Homo sapiens, UniProt Q9UNQ0); assay: BCRP-mediated efflux of flavone glucuronides from HeLa-UGT1A9 cells; type: in vitro ADME; settings: for Log(CLint) / Vmax: BCRP-mediated glucuronide efflux, HeLa-UGT1A9 cells; for Km: efflux kinetic parameter Km, HeLa-UGT1A9 cells (Table 2, unit inferred)
T2 sequence (Q9UNQ0 1-655): T1 sequence (Q9UNQ0 1-655)
Procedure, shortened: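 HeLa cells stably expressing UGT1A9 were used 3 days post-seeding and washed twice with 37°C HBSS (pH 7.4). They were loaded at 37°C with a mono- or dihydroxyflavone aglycone in HBSS, diluted from a 100X DMSO/methanol (1:4) stock. Medium was sampled within the linear time range, quenched with acetonitrile/acetic acid and analysed by UPLC-DAD. Rates (pmol/min/mg protein) were fitted against intracellular glucuronide concentration; CLint = Vmax/Km. n=3.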

HeLa-UGT1A9 cells [3] = type: in vitro ADME, human; settings: end of experiment
Procedure, shortened: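 After the efflux incubation, cells were washed twice with ice-cold HBSS, collected in HBSS and sonicated for 30 min at 4°C. Lysates were centrifuged at 15,500 rpm for 20 min. Supernatant was mixed with acetonitrile/acetic acid stop solution and glucuronides were quantified by UPLC-DAD. Protein was measured by assay kit against a BSA standard, and concentration was calculated assuming a cell volume of 4 μl/mg protein. n=3.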

[4] = UGT1A9-mediated glucuronidation of the aglycone, ref Wu and Hu [37]
[5] = loading aglycone concentration 1.25 μM
[6] = loading aglycone concentration 2.5 μM
[7] = loading aglycone concentration 5 μM
[8] = loading aglycone concentration 10 μM
[9] = loading aglycone concentration 15 μM
[10] = loading aglycone concentration 20 μM
[11] = loading aglycone concentration 0.3125 μM
[12] = loading aglycone concentration 0.625 μM

Compound: O=c1cc(-c2ccccc2)oc2cccc(O)c12 [5HF, 5-Hydroxyflavone]
Vmax′ (UGT1A9; [4]): 118 pmol/mg/min
CLint′(Vmax′/ Km′) (UGT1A9): 123 µL/min/mg
Km (UGT1A9): 0.96 µM
Log(CLint)′ (UGT1A9): 2.09

Compound: O=c1c(O)c(-c2ccccc2)oc2ccc(O)cc12 [3,6DHF, 3,6-Dihydroxyflavone]
Km (UGT1A9; [4]): 0.62 µM
Log(CLint)′ (UGT1A9; [4]): 4.34
Vmax′ (UGT1A9; [4]): 13000 pmol/mg/min
fmet (HeLa-UGT1A9 cells [1]): highest fmet value at all tested concentration

Compound: O=c1cc(-c2ccccc2)oc2cc(O)ccc12 [7HF, 7-Hydroxyflavone]
Km (UGT1A9; [4]): 3.59 µM
Log(CLint)′ (UGT1A9; [4]): 3.13
Vmax′ (UGT1A9; [4]): 4895 pmol/mg/min

Compound: O=c1c(O)c(-c2ccccc2)oc2ccccc12 [3HF, 3-Hydroxyflavone]
Km (UGT1A9; [4]): 0.3 µM
Log(CLint)′ (UGT1A9; [4]): 3.84
Vmax′ (UGT1A9; [4]): 2100 pmol/mg/min

difference in Km between membrane vesicles and HeLa-UGT1A9 cells [2]: > 10 fold
Km [2]: 2.9 µM
Log(CLint) (BCRP): 0.77
Vmax (BCRP): 283.4 ± 20.0 pmol/mg/min
Km (BCRP): 48.5 µM
Intracellular Con. of HFs-G or DHFs-3-O-G (HeLa-UGT1A9 cells [3]; [5]): 31.03 ± 0.44 µM
Intracellular Con. of HFs-G or DHFs-3-O-G (HeLa-UGT1A9 cells [3]; [6]): 47.98 ± 3.91 µM
Intracellular Con. of HFs-G or DHFs-3-O-G (HeLa-UGT1A9 cells [3]; [7]): 72.86 ± 2.26 µM
Intracellular Con. of HFs-G or DHFs-3-O-G (HeLa-UGT1A9 cells [3]; [8]): 94.74 ± 11.70 µM
Intracellular Con. of HFs-G (HeLa-UGT1A9 cells [3]; [9]): 18.32 ± 6.47 µM
Intracellular Con. of HFs-G (HeLa-UGT1A9 cells [3]; [10]): 235.51 ± 14.96 µM
Compound: O=C(O)[C@H]1O[C@@H](Oc2cccc3oc(-c4ccccc4)cc(=O)c23)[C@H](O)[C@@H](O)[C@@H]1O [5HF-G]

Compound: O=c1c(O)c(-c2ccc(O)cc2)oc2ccccc12 [3,4′DHF, 3,4′-Dihydroxyflavone]
Km (UGT1A9; [4]): 0.13 µM
Vmax′ (UGT1A9; [4]): 1800 pmol/mg/min

Log(CLint) (BCRP): 0.72
Vmax (BCRP): 67.3 ± 6.2 pmol/mg/min
Intracellular Con. of DHFs-3-O-G (HeLa-UGT1A9 cells [3]; [11]): 2.28 ± 0.68 µM
Intracellular Con. of DHFs-3-O-G (HeLa-UGT1A9 cells [3]; [12]): 4.82 ± 0.02 µM
Intracellular Con. of HFs-G or DHFs-3-O-G (HeLa-UGT1A9 cells [3]; [5]): 14.70 ± 2.60 µM
Intracellular Con. of HFs-G or DHFs-3-O-G (HeLa-UGT1A9 cells [3]; [6]): 53.48 ± 3.45 µM
Intracellular Con. of HFs-G or DHFs-3-O-G (HeLa-UGT1A9 cells [3]; [7]): 242.98 ± 9.46 µM
Intracellular Con. of HFs-G or DHFs-3-O-G (HeLa-UGT1A9 cells [3]; [8]): 416.65 ± 12.34 µM
Compound: O=C(O)[C@H]1O[C@@H](Oc2c(-c3ccccc3)oc3cccc(O)c3c2=O)[C@H](O)[C@@H](O)[C@@H]1O [3,5DHF-3-O-G]

Compound: O=c1c(O)c(-c2ccccc2)oc2cccc(O)c12 [3,5 DHF, 3,5-Dihydroxyflavone]
Km (UGT1A9; [4]): 0.25 µM
Log(CLint)′ (UGT1A9; [4]): 3.88
Vmax′ (UGT1A9; [4]): 1900 pmol/mg/min
fmet (HeLa-UGT1A9 cells [1]): least sensitive to the rising concentration

Compound: O=c1c(O)c(-c2ccccc2O)oc2ccccc12 [3,2′DHF, 3,2′-Dihydroxyflavone]
Km (UGT1A9; [4]): 0.67 µM
Log(CLint)′ (UGT1A9; [4]): 1.89
Vmax′ (UGT1A9; [4]): 52 pmol/mg/min

difference in Km between membrane vesicles and HeLa-UGT1A9 cells [2]: approximately 3 fold
Km [2]: 29 µM
Log(CLint) (BCRP): 1.23
Vmax (BCRP): 165.6 ± 10.1 pmol/mg/min
Km (BCRP): 9.7 µM
Intracellular Con. of HFs-G or DHFs-3-O-G (HeLa-UGT1A9 cells [3]; [5]): 7.14 ± 3.02 µM
Intracellular Con. of HFs-G or DHFs-3-O-G (HeLa-UGT1A9 cells [3]; [6]): 38.56 ± 8.36 µM
Intracellular Con. of HFs-G or DHFs-3-O-G (HeLa-UGT1A9 cells [3]; [7]): 206.98 ± 12.39 µM
Intracellular Con. of HFs-G or DHFs-3-O-G (HeLa-UGT1A9 cells [3]; [8]): 335.57 ± 41.55 µM
Intracellular Con. of HFs-G (HeLa-UGT1A9 cells [3]; [9]): 356.82 ± 94.04 µM
Intracellular Con. of HFs-G (HeLa-UGT1A9 cells [3]; [10]): 280.60 ± 28.78 µM
Compound: O=C(O)[C@H]1O[C@@H](Oc2c(-c3ccccc3)oc3ccccc3c2=O)[C@H](O)[C@@H](O)[C@@H]1O [3HF-G]

Compound: O=c1cc(-c2ccc(O)cc2)oc2ccccc12 [4′HF, 4′-Hydroxyflavone]
Km (UGT1A9; [4]): 1.46 µM
Log(CLint)′ (UGT1A9; [4]): 1.83
Vmax′ (UGT1A9; [4]): 98.7 pmol/mg/min

Compound: O=c1c(O)c(-c2ccccc2)oc2cc(O)ccc12 [3,7DHF(3-OH), 3,7-Dihydroxyflavone]
Km (UGT1A9; [4]): 0.22 µM
Log(CLint)′ (UGT1A9; [4]): 4.32
Vmax′ (UGT1A9; [4]): 4600 pmol/mg/min

Log(CLint) (BCRP): 0.38
Vmax (BCRP): 86.0 ± 5.4 pmol/mg/min
Intracellular Con. of DHFs-3-O-G (HeLa-UGT1A9 cells [3]; [11]): 2.67 ± 0.09 µM
Intracellular Con. of DHFs-3-O-G (HeLa-UGT1A9 cells [3]; [12]): 14.27 ± 2.00 µM
Intracellular Con. of HFs-G or DHFs-3-O-G (HeLa-UGT1A9 cells [3]; [5]): 71.15 ± 6.11 µM
Intracellular Con. of HFs-G or DHFs-3-O-G (HeLa-UGT1A9 cells [3]; [6]): 241.60 ± 26.10 µM
Intracellular Con. of HFs-G or DHFs-3-O-G (HeLa-UGT1A9 cells [3]; [7]): 645.32 ± 5.81 µM
Intracellular Con. of HFs-G or DHFs-3-O-G (HeLa-UGT1A9 cells [3]; [8]): 715.62 ± 31.7 µM
Compound: O=C(O)[C@H]1O[C@@H](Oc2c(-c3ccc(O)cc3)oc3ccccc3c2=O)[C@H](O)[C@@H](O)[C@@H]1O [3,4′DHF-3-O-G]

Compound: O=c1c(O)c(-c2cccc(O)c2)oc2ccccc12 [3,3′ DHF, 3,3′-Dihydroxyflavone]
Km (UGT1A9; [4]): 0.11 µM
Log(CLint)′ (UGT1A9; [4]): 4.44
Vmax′ (UGT1A9; [4]): 3100 pmol/mg/min

Compound: O=c1cc(-c2cccc(O)c2)oc2ccccc12 [3′HF, 3′-Hydroxyflavone]
Km (UGT1A9; [4]): 2.02 µM
Log(CLint)′ (UGT1A9; [4]): 2.66
Vmax′ (UGT1A9; [4]): 926 pmol/mg/min

Compound: O=c1cc(-c2ccccc2)oc2ccc(O)cc12 [6HF, 6-Hydroxyflavone]
Km (UGT1A9; [4]): 2.27 µM
Log(CLint)′ (UGT1A9; [4]): 1.53
Vmax′ (UGT1A9; [4]): 76.1 pmol/mg/min

Compound: O=c1cc(-c2ccccc2O)oc2ccccc12 [2′HF, 2′-Hydroxyflavone]
Km (UGT1A9; [4]): 0.4 µM
Log(CLint)′ (UGT1A9; [4]): 2.27
Vmax′ (UGT1A9; [4]): 74.4 pmol/mg/min
